# According to ChEMBL document CHEMBL4270599, “Synthesis of a 3'-C-ethynyl-β-d-ribofuranose purine nucleoside library: Discovery of C7-deazapurine analogs as potent antiproliferative nucleosides” (Eur J Med Chem, 2018):
# Legend:
# HL-60(TB) = assay: Growth inhibition of human HL-60(TB) cells assessed as cell growth at 10^-6 M incubated for 48 hrs by sulforhodamine B assay relative to control; type: functional; conditions: HL-60, 48 h, read-out: Activity
# SF-539 = assay: Growth inhibition of human SF539 cells assessed as cell growth at 10^-8 M incubated for 48 hrs by sulforhodamine B assay relative to control; type: functional; conditions: SF-539, 48 h, read-out: Activity
# KM12 = assay: Growth inhibition of human KM12 cells assessed as cell growth at 10^-8 M incubated for 48 hrs by sulforhodamine B assay relative to control; type: functional; conditions: KM12, 48 h, read-out: Activity
# SK-MEL-28 = assay: Growth inhibition of human SK-MEL-28 cells assessed as cell growth at 10^-6 M incubated for 48 hrs by sulforhodamine B assay relative to control; type: functional; conditions: SK-MEL-28, 48 h, read-out: Activity
# HOP-62 [1] = assay: Growth inhibition of human HOP62 cells assessed as cell growth at 10^-6 M incubated for 48 hrs by sulforhodamine B assay relative to control; type: functional; conditions: HOP-62, 48 h, read-out: Activity
# Hs-578T = assay: Cytotoxicity against human Hs 578T cells after 48 hrs by SRB assay; type: functional
# U-251 = assay: Growth inhibition of human U251 cells assessed as cell growth at 10^-7 M incubated for 48 hrs by sulforhodamine B assay relative to control; type: functional; conditions: U-251, 48 h, read-out: Activity
# DU-145 = assay: Growth inhibition of human DU145 cells assessed as cell growth at 10^-6 M incubated for 48 hrs by sulforhodamine B assay relative to control; type: functional; conditions: DU-145, 48 h, read-out: Activity
# CCRF-CEM [2] = assay: Antiproliferative activity against human CEM cells after 72 hrs by Coulter counter method; type: functional, cell-based
# Procedure, shortened: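 Cell count assay in 96-well microtiter plates; (5–7.5) × 10⁴ tumor cells per well plus test compound. Cells proliferated at 37 °C in humidified CO₂-controlled atmosphere, 48 h for murine leukemia L1210, 72 h for human lymphocytic CEM and cervix carcinoma HeLa. Counted by Coulter counter; IC₅₀ is the concentration that inhibits proliferation by 50%.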
# MCF7 = assay: Growth inhibition of human MCF7 cells assessed as cell growth at 10^-6 M incubated for 48 hrs by sulforhodamine B assay relative to control; type: functional; conditions: MCF7, 48 h, read-out: Activity
# NCI-H23 = assay: Growth inhibition of human NCI-H23 cells assessed as cell growth at 10^-6 M incubated for 48 hrs by sulforhodamine B assay relative to control; type: functional; conditions: NCI-H23, 48 h, read-out: Activity
# M14 = assay: Growth inhibition of human M14 cells assessed as cell growth at 10^-6 M incubated for 48 hrs by sulforhodamine B assay relative to control; type: functional; conditions: M14, 48 h, read-out: Activity
# NCI-H460 [3] = assay: Cytotoxicity against human NCI-H460 cells after 48 hrs by SRB assay; type: functional; conditions: NCI-H460, 48 h
# SW-620 = assay: Growth inhibition of human SW620 cells assessed as cell growth at 10^-7 M incubated for 48 hrs by sulforhodamine B assay relative to control; type: functional; conditions: SW-620, 48 h, read-out: Activity
# HCT-15 = assay: Growth inhibition of human HCT15 cells assessed as cell growth at 10^-6 M incubated for 48 hrs by sulforhodamine B assay relative to control; type: functional; conditions: HCT-15, 48 h, read-out: Activity
# OVCAR-5 [4] = assay: Growth inhibition of human OVCAR5 cells assessed as cell growth at 10^-4 M incubated for 48 hrs by sulforhodamine B assay relative to control; type: functional; conditions: OVCAR-5, 48 h, read-out: Activity
# NCI-H460 [5] = assay: Growth inhibition of human NCI-H460 cells assessed as cell growth at 10^-6 M incubated for 48 hrs by sulforhodamine B assay relative to control; type: functional; conditions: NCI-H460, 48 h, read-out: Activity
# NCI/ADR-RES = assay: Growth inhibition of human NCI/ADR-RES cells assessed as cell growth at 10^-8 M incubated for 48 hrs by sulforhodamine B assay relative to control; type: functional; conditions: read-out: Activity
# HUVEC = assay: Antiproliferative activity against HUVEC cells after 4 days by Coulter counter method; type: cell-based; conditions: Homo sapiens, 96 h
# Procedure, shortened: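 Primary HUVEC, primary HMVEC-d and the HMEC-1 line seeded at 20,000 cells/well in gelatin-coated plates in EC growth medium (EGM2). After overnight incubation, 5-fold compound dilutions added. Cells proliferated four days with compound, then trypsinized and counted by Coulter counter to derive IC₅₀.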
# OVCAR-5 [6] = assay: Growth inhibition of human OVCAR5 cells assessed as cell growth at 10^-8 M incubated for 48 hrs by sulforhodamine B assay relative to control; type: functional; conditions: OVCAR-5, 48 h, read-out: Activity
# RXF 393 = assay: Cytotoxicity against human RXF393 cells after 48 hrs by SRB assay; type: functional; conditions: RXF 393, 48 h
# NCI-H322M = assay: Growth inhibition of human NCI-H322M cells assessed as cell growth at 10^-7 M incubated for 48 hrs by sulforhodamine B assay relative to control; type: functional; conditions: read-out: Activity
# UACC-257 = assay: Growth inhibition of human UACC257 cells assessed as cell growth at 10^-5 M incubated for 48 hrs by sulforhodamine B assay relative to control; type: functional; conditions: UACC-257, 48 h, read-out: Activity
# SK-MEL-5 = assay: Growth inhibition of human SK-MEL-5 cells assessed as cell growth at 10^-6 M incubated for 48 hrs by sulforhodamine B assay relative to control; type: functional; conditions: SK-MEL-5, 48 h, read-out: Activity
# HOP-62 [7] = assay: Growth inhibition of human HOP62 cells assessed as cell growth at 10^-7 M incubated for 48 hrs by sulforhodamine B assay relative to control; type: functional; conditions: HOP-62, 48 h, read-out: Activity
# CCRF-CEM [8] = assay: Cytotoxicity against human CCRF-CEM cells after 48 hrs by SRB assay; type: functional
# CCRF-CEM [9] = assay: Growth inhibition of human CCRF-CEM cells assessed as cell growth at 10^-6 M incubated for 48 hrs by sulforhodamine B assay relative to control; type: functional; conditions: read-out: Activity
# [10] = read-out: LC50 (the source's name)
smiles,measurement,setting,value
C#C[C@@]1(O)[C@@H](CO)O[C@@H](n2cc(I)c3c(N)ncnc32)[C@@H]1O,growth at 1 µM,HL-60(TB),-38%
same,growth at 0.01 µM,SF-539,89 to 102%
same,growth at 0.01 µM,KM12,94 to 97%
same,growth at 1 µM,SK-MEL-28,62 to 78%
same,growth at 1 µM,HOP-62 [1],33 to 61%
same,GI50,Hs-578T; read-out: GI50,550 to 1120 nM
same,CC50,Hs-578T; [10],> 100000 nM
same,TGI,Hs-578T; read-out: TGI,7120 to 8620 nM
same,growth at 0.1 µM,U-251,40 to 45%
same,growth at 1 µM,DU-145,19 to 26%
same,IC50,CCRF-CEM [2],120 nM
same,growth at 1 µM,MCF7,1 to 6%
same,growth at 1 µM,NCI-H23,28 to 33%
same,growth at 1 µM,M14,38 to 43%
same,GI50,NCI-H460 [3]; read-out: GI50,58.4 to 137 nM
same,CC50,NCI-H460 [3]; [10],75400 to 100000 nM
same,TGI,NCI-H460 [3]; read-out: TGI,1670 to 2180 nM
same,growth at 0.1 µM,SW-620,39%
same,growth at 1 µM,HCT-15,11 to 20%
same,growth at 100 µM,OVCAR-5 [4],2 to 5%
same,growth at 1 µM,NCI-H460 [5],6 to 9%
same,growth at 0.01 µM,NCI/ADR-RES,86 to 88%
same,IC50,HUVEC,9.9 nM
same,growth at 0.01 µM,OVCAR-5 [6],79 to 80%
same,GI50,RXF 393; read-out: GI50,418 to 463 nM
same,CC50,RXF 393; [10],7840 to 100000 nM
same,TGI,RXF 393; read-out: TGI,2010 to 2540 nM
same,growth at 0.1 µM,NCI-H322M,69 to 82%
same,growth at 10 µM,UACC-257,6 to 7%
same,growth at 1 µM,SK-MEL-5,14 to 26%
same,growth at 0.1 µM,HOP-62 [7],72 to 75%
same,GI50,CCRF-CEM [8]; read-out: GI50,249 to 295 nM
same,TGI,CCRF-CEM [8]; read-out: TGI,> 100000 nM
same,CC50,CCRF-CEM [8]; read-out: pLC50 (the source's name) (converted),> 100000 nM
same,TGI,CCRF-CEM [8]; read-out: pTGI,> 100000 nM
same,growth at 1 µM,CCRF-CEM [9],17 to 23%
